Measurements published in PubChem BioAssay AID504383 (The Scripps Research Institute Molecular Screening Center, 2011).
The whole screen tested about 2,500 compounds, of which about 1,200 (48%) were called active. The set was probably picked from earlier hits. The list shows a part of the results. A number with no mark means an inactive call.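 The calls were made as follows: active = mean activation above the low control average plus 3 SD, as set in the primary screen (cut at about 12% in these data); inactive = the rest.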

target: Troponin I, cardiac muscle (Homo sapiens) + Troponin T, cardiac muscle (Homo sapiens) + Troponin C, slow skeletal and cardiac muscles (Homo sapiens) (UniProt P19429+P45379+P63316); experiment: calcium sensitizers of cardiac thin filaments – biochemical, IANBD-TnC fluorescence, triplicate, confirmation (AID 504383); details: IANBD-labeled cardiac RTF, Ca2+ sensitivity fluorescence; at 7.2 µM; active compounds read high; scaled from EC20 to saturating calcium; tested at EC20 calcium, 0.472 mM;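 also: 0% = DMSO at 0.472 mM calcium and 100% = DMSO at 2.9 mM calcium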
Method in brief: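 Material: labelled regulated thin filaments; Reagent: 0.472 mM calcium; Incubation: 15 min compound incubation with filaments at 25 °C; Detection: filament fluorescence intensity; Evaluation: fluorescence increase normalised to calcium controls; Benchmarks: low control EC20 calcium, high control EC100 calcium.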

SMILES | activation
O=[N+]([O-])c1ccc(N/N=C/c2ccc(OCc3cccc4ccccc34)cc2)nc1 | 8.03%
O=C(Nc1cc2c3c(c1)CC(=O)N3CCC2)C1CC1 | 10.7%
Fc1ccc(C2=CC(c3ccco3)n3ncnc3N2)cc1 (configuration not stated) | 18.9% (active)
Cc1ccc(NC(=O)CN(C)C(=O)COC(=O)COc2ccc(C#N)cc2)cc1 | 3.65%
COc1ccccc1Nc1ncc(C(=O)N2CCC(C(N)=O)CC2)c2ccccc12 | 10.5%
O=c1[nH]ncc2c3ccccc3n(Cc3cccc(Cl)c3)c12 | -2.41%
Cc1ccc(S(=O)(=O)Nc2nc3ccccc3nc2NCc2ccco2)cc1 | 23.7% (active)
COc1cccc(C(=O)NC2CC3CCCC(C2)N3CC(=O)Nc2ccc(N(C)C)cc2)c1 (configuration not stated) | 21.3% (active)
Cc1ccccc1-n1c(O)c(/C=C/C=Nc2ccccc2)c(=O)[nH]c1=O | 19.4% (active)
CC(=O)c1ccc(C(=O)Nc2sc3c(c2C(N)=O)CCN(Cc2ccccc2)C3)cc1 | 2.38%
Cc1ccc(C(=O)Nc2ccc3c(c2)ncn3C)cc1 | 27.7% (active)
Cc1ccc(C)c(OCCN2C(=O)NC3(CCc4ccccc4C3)C2=O)c1 (configuration not stated) | 2.13%
CCCc1cc(=O)[nH]c(SCC)n1 | 11.7% (active)
CCCN1C(=O)/C(=C/c2ccc(N3CCOCC3)cc2)NC1=S | 217% (active)
CCOc1ccc2noc3c2c1C(=O)c1ccccc1-3 | 3.61%
COc1cccc(/C=C/C(=C2\C(=O)N(c3ccccc3)N=C2C)c2ccc(Br)cc2)c1OC | 4.48%
COC1=CC2(O)CCCC2=CC1=O (configuration not stated) | 6.42%
O=C(NCC1CCCO1)c1cccc2c1C(=O)c1ccc(N3CCC(Cc4ccccc4)CC3)cc1S2(=O)=O (configuration not stated) | 4.73%
Cc1cc(C)c2nc(NC(=O)C3CCCO3)sc2c1 (configuration not stated) | 36.3% (active)
Cc1ccccc1NC(=O)c1nnn(-c2ccc3c(c2)OCCO3)c1N | 5.33%
CC(NC(=O)CN1CCC(C(N)=O)CC1)c1ccccc1 (configuration not stated) | 5.31%
O=c1[nH][nH]c(C(F)(F)F)c1C=NCc1ccccc1Cl | 33.6% (active)
CCc1cc(=O)n2c([nH]c3ccccc32)c1C#N | 3.83%
O=C(c1ccccc1)N1C(=O)C(c2ccccc2)Oc2ccccc21 (configuration not stated) | 1.2%
OCCc1c[nH]c2ccccc12 | 6.66%

SMILES | activation
O=C1c2ccccc2C(Nc2cccnc2)N1Cc1ccccc1Cl (configuration not stated) | 54.5% (active)
CCOC(=O)c1c(=O)n(O)c2ccc(OC)cc2[n+]1[O-] | 8.7%
C=CCn1c(=O)[nH]c2nc3cc(N=CN(C)C)c(C)cc3nc2c1=O | 69.7% (active)
O=C(COc1ccccc1)NC(=S)Nc1cccc(NC(=O)c2ccccc2Cl)c1 | 7.06%
Cc1ccc(CNC(=O)c2cc(-c3ccccc3)nn2Cc2cc(C)no2)cc1 | 8.67%
Cc1cc(C)c(C(N)=O)c(Nc2ccc(F)cc2)n1 | 1.65%
COc1ccc(-n2c(C)cc(/C=C3\SC(=S)N(Cc4ccco4)C3=O)c2C)cc1 | 239% (active)
COc1ccc(C(=O)Nc2cc(C(C)=O)c(/C=C/N(C)C)oc2=O)cc1 | 30.3% (active)
O=C(COc1ccccc1F)NC1CC1 | 66.3% (active)
COCCOC(=O)/C(=C/c1ccc(OC(=O)c2ccccc2)cc1)C(C)=O | 8.35%
Cc1cc(C)n(-c2nc3ccccc3nc2Nc2ccc3[nH]c(=O)[nH]c3c2)n1 | 15.9% (active)
CCOC(=O)c1c(/N=C/c2cccc([N+](=O)[O-])c2O)sc(C)c1C | 7.57%
C/C(N)=C(/C#N)C(=O)CSc1n[nH]c(-c2cccs2)n1 | 11.4%
CCCCc1ccc(NC(=O)c2cnccn2)cc1 | 22.1% (active)
CCOc1ccccc1C(=O)NN1C(=O)CCC1=O | 23.7% (active)
COc1ccc(C(=O)/C=C/c2cn(CC(O)CN3CCOCC3)c3ccccc23)cc1 (configuration not stated) | 21.6% (active)
COC(=O)CSc1nc2c(c(=O)n(C)c(=O)n2C)n1CCCc1ccccc1 | 147% (active)
CCOc1ccc(C(=O)NC2CCN(C(=O)Nc3ccccc3OC)CC2)cc1 | 2.1%
CCOC(=O)C1=C(C)N=c2s/c(=C/c3ccc(OCC(=O)O)cc3)c(=O)n2C1c1ccc(SC)cc1 (configuration not stated) | 5.43%
Cc1cc(=O)oc2c3c(cc(OCC(=O)NCc4ccccn4)c12)OC(C)(C)CC3 | 2.15%
CCOC(=O)/C(=C\c1c[nH]c2ccccc12)NC(C)=O | 31.7% (active)
C#CCOCCOCCOCCNc1nc(N2CCN(C(=O)Cn3cc(CCCCN)nn3)CC2)nc(N2CCN(C(=O)Cn3cc(CC(C)O)nn3)CC2)n1 (configuration not stated) | 5.79%
O=C(Cn1cnc2c(cnn2-c2ccccc2)c1=O)Nc1ccc(S(=O)(=O)N2CCOCC2)cc1 | 31% (active)
CC1(OC(=O)CCc2ccccc2)C(=O)C=C2C=C(c3ccc(C#N)cc3)N(C3CCCC3)C=C2C1=O (configuration not stated) | 5.7%
CCN1C(=O)/C(=C\C=C2/C=CC=CN2CC)SC1=S | 431% (active)

SMILES | activation
Oc1[nH]c2ccccc2c1N=Nc1cccc(Cl)c1 | 7.29%
COc1ccc(/C=N/NC(=O)c2cccnc2)cc1CN1CCOCC1 | 36.1% (active)
O=c1c2ccccc2nc2n1CCCN2 | 17.2% (active)
Cc1cc(C(=O)COc2cccc3cccnc23)c(C)n1C | 60.1% (active)
CC1=C(C(=O)OCCCCCl)C(c2cc3c(cc2Br)OCO3)NC(=O)N1 (configuration not stated) | 7.44%
C=CCN1C=CC(=C/C=C(/C#N)C(=O)OCC)C=C1 | 4.84%
Nc1nc(SCC(=O)Nc2ccc(Cl)cc2)[nH]c(=O)c1-c1ccccc1 | 5.51%
CC(C)(C)NC(=O)NC(=O)Cn1ccsc1=N | 135% (active)
COc1cccc(CN2CCNC(=O)C2CC(=O)N(C)Cc2cnccn2)c1OC (configuration not stated) | 7.66%
COC(=O)c1ccc(NC(=O)c2cccc(OC)c2)cc1 | 14.2% (active)
CCOC(=O)c1ccc(NC(=O)c2cc3c(C)nn(-c4ccccc4Cl)c3s2)s1 | 16.9% (active)
CC1=Nc2ccccc2/C1=C/c1sc(=S)n(-c2cccc(C(=O)O)c2)c1O | 13.1% (active)
O=C(Nc1cccc(Cl)c1)c1cc(S(=O)(=O)NCCc2ccc(Cl)cc2)ccc1F | 13.9% (active)
O=C(C1=C(O)C(=O)N(CCN2CCOCC2)C1c1ccc([N+](=O)[O-])cc1)c1cccs1 (configuration not stated) | 188% (active)
CCOc1ccc(NC(=S)c2ccncc2)cc1 | 6.9%
Cc1occc1C(=O)N=Nc1c(O)n(C)c2ccccc12 | 15.2% (active)
COC(C(=O)Nc1c(F)cccc1F)c1ccccc1 (configuration not stated) | 13.6% (active)
CSc1nnnn1-c1c(C)cc(C)cc1C | 3.29%
O=C(NCCN1CCOCC1)c1ccccc1N1C(=O)[C@@H]2Cc3c([nH]c4ccccc34)C(c3ccc(F)cc3)N2C1=O (some centres not stated) | 4.51%
Brc1ccc(-c2cn3nc4c(nc3n2)CCCC4)cc1 | 22.8% (active)
COC(=O)c1c(=O)n(O)c2ccc(OC)cc2[n+]1[O-] | 16.1% (active)
CN1CCc2c(sc3c2C(=O)NC(c2cccs2)N3)C1 (configuration not stated) | 9.65%
Cc1ccc(NC(=O)CC2SC3=NCCCN3C2=O)c(C)c1 (configuration not stated) | 9.67%
CCCCCC(C)NC(=S)NC(=O)c1cc(S(=O)(=O)N2CCOCC2)ccc1C (configuration not stated) | 6.76%
Cc1nnc(N/N=C/c2ccc(O)c([N+](=O)[O-])c2)[nH]c1=O | 35.2% (active)

SMILES | activation
Cc1cc(C)n(-c2ccc([N+](=O)[O-])cc2-c2nn[nH]n2)n1 | 7.13%
Cc1ccc(SCC(=O)OCC(=O)NCc2cccs2)cc1 | 12.8% (active)
CCCC(=O)Nc1ccc(-c2cnc(-c3ccc(NC(=O)CCC)cc3)nc2)cc1 | 13.5% (active)
COc1ccc(NC(=O)/C(C#N)=C\c2ccc(N3CCOCC3)o2)cc1 | 32.2% (active)
CN(C)c1ccc(/C=C2\SC(=O)N(CCc3nnc(N)s3)C2=O)cc1 | 5.55%
CCc1ccc(C(C)NC(=O)c2ncn[nH]2)cc1 (configuration not stated) | 17.2% (active)
O=C(O)CCCC(=O)Nc1ccc(C(=O)NCc2cccnc2)cc1 | 0.95%
CS(=O)(=O)Nc1ccc(C2=NN(C(=O)CCCC(=O)O)C(c3cccs3)C2)cc1 (configuration not stated) | 61.2% (active)
CC(C)NC(=O)/C(C#N)=C/c1ccc(N(C)C)o1 | 7.34%
NC(N)=NCc1cccc(I)c1 | 7.58%
CC(=O)c1cccc(NC(=O)Cn2nc(-c3ccccc3Cl)ccc2=O)c1 | 11.2%
Cc1ccc2nc3nc(NCC4CCCO4)c(C(=O)NC4CCCC4)cc3c(=O)n2c1 (configuration not stated) | 12.9% (active)
Cc1cccc(NC(=S)Nc2ccc(N3CCOCC3)cc2)c1C | 5.72%
N#C/C(=C/c1ccc(N2CCOCC2)o1)c1ccc(Cl)cc1 | 9.77%
NC(=O)CC[C@@H]1NC(=O)[C@H](Cc2ccc(O)cc2)NC(=O)c2cc([N+](=O)[O-])cc(F)c2OCC[C@@H](C(N)=O)NC1=O | 0.64%
CC(C(=O)O)N1C(=O)/C(=C/c2cccn2C)SC1=S (configuration not stated) | 23.1% (active)
CCN1CC=C2C(C#N)=C(N)C(C#N)(C#N)[C@H](c3ccoc3)[C@H]2C1 | -0.65%
CCc1ccc(C(=O)NNC(=O)c2cccc(N3C(=O)CCC3=O)c2)cc1 | 34.6% (active)
Cc1onc(-c2ccccc2)c1C(=O)Nc1nc(-c2cc(F)ccc2F)cs1 | -0.1%
COc1ccc(C)cc1NC(=O)C12CCC(C)(C(=O)O1)C2(C)C (configuration not stated) | 26.8% (active)
Cc1cc(C)c(NC(=S)N(C)C)c(C)c1 | 42.1% (active)
O=C(Cc1nc2ccccc2[nH]c1=O)c1ccccc1 | 8.29%
